# Assay results published in ChEMBL document CHEMBL2169863, “Discovery, structure-activity relationship, and biological evaluation of noninhibitory small molecule chaperones of glucocerebrosidase” (J Med Chem, 2012).
# Substitutions are numbered along the chain they refer to. Calls of active or inactive are those of the source. Unless noted, the calls are words filed in the database; no cut-off is given here.
# Key:
# Caco-2 [1] = experiment: Apparent permeability of the compound from basal to apical side of human Caco2 cells after 2 hrs; format: ADME, cell-based; details: caco-2, 2 h
# Summary of the method: (§1)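 Caco-2 monolayers were grown 3 weeks, with integrity checked by Lucifer yellow. Compound was added apically (pH 6.5 HBSS/HEPES/glucose buffer) or basolaterally (pH 7.4) and incubated 2 h. Transfer was quantified by LC−MS/MS and expressed as P_app. Efflux ratio is P_app B→A over A→B.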
# [2] = target: Lysosomal alpha-glucosidase (Homo sapiens) (UniProt P10253); experiment: Activation of alpha-glucosidase using 4-MU-alpha-glucose as substrate
# Brain [3] = experiment: AUClast in C57BL/6 mouse brain at 50 mg/kg, ip; format: ADME, organism-based; set-up: dose 50 mg/kg, route intraperitoneal, time 0 - last; details: in vivo
# Summary of the method: (§2)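 Male C57BL/6 mice, 18−26 g, given a single ip dose of 50 mpk in 20% PEG 400 + 80% (20% HP-β-CD). Plasma, brain and liver were sampled, and brain and liver were homogenized in 3 volumes of PBS pH 7.4 (dilution factor 4). Analysis was by LC−MS/MS. Mean profiles N = 3.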
# [4] = Cytotoxicity against human dermal fibroblasts isolated from Gcase N370S carrier at 5 uM after 6 days; format: cell-based; details: fibroblast, 144 h
# Summary of the method: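 Fibroblasts of the stated genotype were seeded at 5000 cells/well. After 1 day they were switched to OPTI-MEM with 5% FBS and treated 6 days with compound. Viability was read by CellTiter-Glo luminescence on a parallel plate.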
# Brain [5] = experiment: Half life in C57BL/6 mouse brain at 50 mg/kg, ip; format: ADME, organism-based; set-up: dose 50 mg/kg, route intraperitoneal; details: in vivo; summary of the method: as §2
# Liver [6] = experiment: Metabolic stability in CD1 mouse liver microsomes assessed as compound remaining at 1 uM after 60 mins by LC/MS/MS analysis in absence of NADPH; format: ADME, Microsome; details: 1 h
# Summary of the method: (§3)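 Compound at 1 μM was incubated in duplicate with CD-1 mouse liver microsomes at 37 °C in 100 mM potassium phosphate pH 7.4 with 3 mM MgCl₂, with or without 2 mM NADPH, for 60 min. Reaction was quenched in cold acidified MeCN with internal standard. Parent was quantified by LC−MS/MS as percent of time zero.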
# Plasma [7] = experiment: Tmax in C57BL/6 mouse plasma at 50 mg/kg, ip; format: ADME, organism-based; set-up: dose 50 mg/kg, route intraperitoneal; details: in vivo; summary of the method: as §2
# [8] = target: T1, Lysosomal acid glucosylceramidase (Homo sapiens) (UniProt P04062); experiment: Activation of wild type glucocerebrosidase translocation to lysosome in human dermal fibroblast incubated for 6 days by LAMP2 colocalization-based laser scanning confocal microscopic analysis relative to vehicle-treated control
# T1 sequence (whole entry): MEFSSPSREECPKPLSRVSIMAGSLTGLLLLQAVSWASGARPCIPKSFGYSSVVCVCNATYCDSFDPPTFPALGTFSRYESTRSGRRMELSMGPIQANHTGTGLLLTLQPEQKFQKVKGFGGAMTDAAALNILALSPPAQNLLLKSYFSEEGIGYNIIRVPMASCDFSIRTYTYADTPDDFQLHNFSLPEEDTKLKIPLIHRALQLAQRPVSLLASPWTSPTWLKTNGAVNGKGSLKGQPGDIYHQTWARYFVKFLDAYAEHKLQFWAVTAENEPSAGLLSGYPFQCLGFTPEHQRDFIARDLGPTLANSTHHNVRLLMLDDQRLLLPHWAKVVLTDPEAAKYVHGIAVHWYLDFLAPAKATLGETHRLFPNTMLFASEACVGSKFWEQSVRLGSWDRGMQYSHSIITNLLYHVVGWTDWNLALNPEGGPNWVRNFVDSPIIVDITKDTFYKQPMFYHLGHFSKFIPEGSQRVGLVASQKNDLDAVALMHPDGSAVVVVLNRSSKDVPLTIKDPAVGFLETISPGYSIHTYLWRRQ
# Caco-2 [9] = experiment: Apparent permeability of the compound from apical to basal side of human Caco2 cells after 2 hrs; format: ADME, cell-based; details: caco-2, 2 h; summary of the method: as §1
# Liver [10] = experiment: Metabolic stability in CD1 mouse liver microsomes assessed as compound remaining at 1 uM after 60 mins by LC/MS/MS analysis in presence of NADPH; format: ADME, Microsome; details: 1 h; summary of the method: as §3
# Brain [11] = experiment: Cmax in C57BL/6 mouse brain at 50 mg/kg, ip; format: ADME, organism-based; set-up: dose 50 mg/kg, route intraperitoneal; details: in vivo; summary of the method: as §2
# Plasma [12] = experiment: AUC (infinity) in C57BL/6 mouse plasma at 50 mg/kg, ip; format: ADME, organism-based; set-up: time infinity, dose 50 mg/kg, route intraperitoneal; details: in vivo; summary of the method: as §2
# [13] = tested on: T2, Lysosomal acid glucosylceramidase (Homo sapiens), P04062 [N409S]; experiment: Activation of glucocerebrosidase N370S mutant using C12-BODIPY-GlcCer as substrate assessed as half-maximal activation concentration incubated for 5 mins prior to substrate addition measured after 30 to 45 mins by HPLC analysis
# T2 sequence (whole entry): T1 sequence (whole entry) with N409S
# Summary of the method: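 N370S/N370S patient spleen homogenate at 140 μg/well. Compound was tested at 9 concentrations, 1:2 dilutions from 50 μM. Substrate was 2 mM 4MU-Glc or the C12-BODIPY substrate at 25 μM; other conditions as the plate assay. Stopped reactions were separated on C18 HPLC with fluorescence detection: 4MU at 365/440 nm, C12-BODIPY-Cer at 506/540 nm.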
# Plasma [14] = experiment: Half life in C57BL/6 mouse plasma at 50 mg/kg, ip; format: ADME, organism-based; set-up: dose 50 mg/kg, route intraperitoneal; details: in vivo; summary of the method: as §2
# [15] = target: T3, Lysosomal acid glucosylceramidase (Homo sapiens, UniProt P04062); experiment: (§4) Binding affinity to NT-647 labeled glucocerebrosidase by microscale thermophoretic analysis; details: read-out: Kd(app)
# T3 sequence (P04062 whole entry): T1 sequence (whole entry)
# Summary of the method: (§5)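 NT-647-labeled glucocerebrosidase at ~20 nM in 50 mM phosphate pH 7.2, 0.05% Tween-20. It was mixed 1:1 with a 16-point DMSO dilution series and incubated 15 min at room temperature before capillary microscale thermophoresis. Apparent K_d was taken from the dose-dependent fluorescence change.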
# [16] = target: T1, Lysosomal acid glucosylceramidase (Homo sapiens); experiment: as §4; summary of the method: as §5
# Plasma [17] = experiment: AUClast in C57BL/6 mouse plasma at 50 mg/kg, ip; format: ADME, organism-based; set-up: time 0 - last, dose 50 mg/kg, route intraperitoneal; details: in vivo; summary of the method: as §2
smiles,measurement,setting,value
C#Cc1ccc(NC(=O)c2cnn3c(C)cc(C)nc23)cc1,Papp,Caco-2 [1],2 ×10⁻⁶ cm/s
same,Activity,[2],inactive
same,AUClast,Brain [3],1260 ng·h/mL
same,Activity,[4],Non-toxic
same,t1/2,Brain [5],18.2 h
same,Stability,Liver [6],42%
same,Tmax,Plasma [7],0.25 h
same,Activity,[8],Active
same,Papp,Caco-2 [9],6 ×10⁻⁶ cm/s
same,Stability,Liver [10],45%
same,Cmax,Brain [11],2760 nM
same,AUC,Plasma [12],474 ng·h/mL
same,Activity,[13],inactive
same,t1/2,Plasma [14],19.3 h
same,Kd,[15],9 µM
same,Activity,[16],Dose-dependent effect
same,AUClast,Plasma [17],434 ng·h/mL
